From ChEMBL document CHEMBL4359877, “Identification of benzothiazinones containing an oxime functional moiety as new anti-tuberculosis agents” (Eur J Med Chem, 2019)
Values after ≈ are worked out from the molar mass of the structure shown.

Columns and labels:
[1] = test system: Mycobacterium tuberculosis; experiment: Antimycobacterial activity against multidrug-resistant Mycobacterium tuberculosis isolate 16995 assessed as reduction in bacterial cell growth incubated for 7 days by microplate alamar blue assay; type: functional; conditions: isolate 16995, 168 h
Method in brief: (§1)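 MABA: H37Rv or clinical MDR isolates (resistant to INH and RFP, Beijing Chest Hospital patients) grown to late log phase in 7H9 with glycerol, Tween 80 and ADC, washed, filtered and frozen. Two-fold compound dilutions with 2 × 10⁵ CFU per well, 37 °C; Alamar blue plus Tween 80 added on day 7, fluorescence (ex 530/em 590) read after 16–24 h. MIC = lowest concentration giving ≥90% fluorescence reduction versus mean of bacterium-only controls; RIF and INH as positive controls.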

[2] = test system: Mycobacterium tuberculosis; experiment: Antimycobacterial activity against multidrug-resistant Mycobacterium tuberculosis isolate 16833 assessed as reduction in bacterial cell growth incubated for 7 days by microplate alamar blue assay; type: functional; conditions: isolate 16833, 168 h; method in brief: as §1

Structure (SMILES) | MIC90 [1] [µg/mL] | MIC90 [2] [µg/mL]
NNC(=O)c1ccncc1 [ISONIAZID] | > 40 | > 40
CCON=C1CCC(CN2CCN(c3nc(=O)c4cc(C(F)(F)F)cc([N+](=O)[O-])c4s3)[C@H](C)C2)CC1 (some centres undefined) | < 0.016 | < 0.016
C/C(CN1CCN(c2nc(=O)c3cc(C(F)(F)F)cc([N+](=O)[O-])c3s2)CC1)=N\OCc1ccccc1 | 0.01 (≈ 0.0192 µM) | < 0.016
CON=C1CCC(CN2CCN(c3nc(=O)c4cc(C(F)(F)F)cc([N+](=O)[O-])c4s3)C[C@H]2C)CC1 (some centres undefined) | < 0.016 | < 0.016
CCON=C1CC(CN2CCN(c3nc(=O)c4cc(C(F)(F)F)cc([N+](=O)[O-])c4s3)CC2)C1 (centres undefined) | < 0.016 | < 0.016
CCON=C1CCC(CN2CCN(c3nc(=O)c4cc(C(F)(F)F)cc([N+](=O)[O-])c4s3)[C@@H](C)C2)CC1 (some centres undefined) | < 0.016 | < 0.016
CO[C@H]1/C=C/O[C@@]2(C)Oc3c(C)c(O)c4c(O)c(c(/C=N/N5CCN(C)CC5)c(O)c4c3C2=O)NC(=O)/C(C)=C\C=C\[C@H](C)[C@H](O)[C@@H](C)[C@@H](O)[C@@H](C)[C@H](OC(C)=O)[C@@H]1C [RIFAMPIN] | > 40 | > 40
CON=C1CCC(CN2CCN(c3nc(=O)c4cc(C(F)(F)F)cc([N+](=O)[O-])c4s3)CC2)CC1 (centres undefined) | < 0.016 | < 0.016
CON=C1CCC(CN2CCN(c3nc(=O)c4cc(C(F)(F)F)cc([N+](=O)[O-])c4s3)C[C@@H]2C)CC1 (some centres undefined) | < 0.016 | < 0.016
CON=C1CCC(CN2CCN(c3nc(=O)c4cc(C(F)(F)F)cc([N+](=O)[O-])c4s3)[C@@H](C)C2)CC1 (some centres undefined) | < 0.016 | < 0.016
CON=C1CCC(CN2C(C)CN(c3nc(=O)c4cc(C(F)(F)F)cc([N+](=O)[O-])c4s3)CC2C)CC1 (centres undefined) | < 0.016 | < 0.016
CCO/N=C(\C)CCN1CCN(c2nc(=O)c3cc(C(F)(F)F)cc([N+](=O)[O-])c3s2)CC1 | < 0.016 | < 0.016
CCON=C1CCC(CN2CCN(c3nc(=O)c4cc(C(F)(F)F)cc([N+](=O)[O-])c4s3)CC2)CC1 (centres undefined) | < 0.016 | < 0.016
CO/N=C(\C)CCN1CCN(c2nc(=O)c3cc(C(F)(F)F)cc([N+](=O)[O-])c3s2)CC1 | < 0.016 | 0.017 (≈ 0.037 µM)
C/C(CCN1CCN(c2nc(=O)c3cc(C(F)(F)F)cc([N+](=O)[O-])c3s2)CC1)=N\OCc1ccccc1 | < 0.016 | < 0.016
CCON=C1CCC(CN2CCN(c3nc(=O)c4cc(C(F)(F)F)cc([N+](=O)[O-])c4s3)CC2C)CC1 (centres undefined) | < 0.016 | < 0.016
CCO/N=C(\C)CN1CCN(c2nc(=O)c3cc(C(F)(F)F)cc([N+](=O)[O-])c3s2)CC1 | 0.01 (≈ 0.0218 µM) | < 0.016
CCON=C1CCC(CN2CCN(c3nc(=O)c4cc(C(F)(F)F)cc([N+](=O)[O-])c4s3)C[C@H]2C)CC1 (some centres undefined) | < 0.016 | < 0.016
CCON=C1CCC(CN2C(C)CN(c3nc(=O)c4cc(C(F)(F)F)cc([N+](=O)[O-])c4s3)CC2C)CC1 (centres undefined) | < 0.016 | < 0.016
O=c1nc(N2CCN(CC3CCCCC3)CC2)sc2c([N+](=O)[O-])cc(C(F)(F)F)cc12 [MACOZINONE] | < 0.016 | < 0.016
CCON=C1CCC(CN2CCN(c3nc(=O)c4cc(C(F)(F)F)cc([N+](=O)[O-])c4s3)C[C@@H]2C)CC1 (some centres undefined) | < 0.016 | < 0.016
CON=C1CCC(CN2CCN(c3nc(=O)c4cc(C(F)(F)F)cc([N+](=O)[O-])c4s3)CC2C)CC1 (centres undefined) | < 0.016 | < 0.016
